Apaf-1 inh – inhibitors of human Apaf-1 apoptosome, primary screen, biochemical, DEVD-Rh110 fluorescence, uHTS; inhibition, % at 20 µM; hit rate 0.71% among 330,000; AID 489030, 2010; Apoptotic protease-activating factor 1 (Homo sapiens), O14727; reconstituted apoptosome caspase-3 activity; active = inhibition of at least 40% at 20 µM
Target sequence (O14727 whole entry, looked up): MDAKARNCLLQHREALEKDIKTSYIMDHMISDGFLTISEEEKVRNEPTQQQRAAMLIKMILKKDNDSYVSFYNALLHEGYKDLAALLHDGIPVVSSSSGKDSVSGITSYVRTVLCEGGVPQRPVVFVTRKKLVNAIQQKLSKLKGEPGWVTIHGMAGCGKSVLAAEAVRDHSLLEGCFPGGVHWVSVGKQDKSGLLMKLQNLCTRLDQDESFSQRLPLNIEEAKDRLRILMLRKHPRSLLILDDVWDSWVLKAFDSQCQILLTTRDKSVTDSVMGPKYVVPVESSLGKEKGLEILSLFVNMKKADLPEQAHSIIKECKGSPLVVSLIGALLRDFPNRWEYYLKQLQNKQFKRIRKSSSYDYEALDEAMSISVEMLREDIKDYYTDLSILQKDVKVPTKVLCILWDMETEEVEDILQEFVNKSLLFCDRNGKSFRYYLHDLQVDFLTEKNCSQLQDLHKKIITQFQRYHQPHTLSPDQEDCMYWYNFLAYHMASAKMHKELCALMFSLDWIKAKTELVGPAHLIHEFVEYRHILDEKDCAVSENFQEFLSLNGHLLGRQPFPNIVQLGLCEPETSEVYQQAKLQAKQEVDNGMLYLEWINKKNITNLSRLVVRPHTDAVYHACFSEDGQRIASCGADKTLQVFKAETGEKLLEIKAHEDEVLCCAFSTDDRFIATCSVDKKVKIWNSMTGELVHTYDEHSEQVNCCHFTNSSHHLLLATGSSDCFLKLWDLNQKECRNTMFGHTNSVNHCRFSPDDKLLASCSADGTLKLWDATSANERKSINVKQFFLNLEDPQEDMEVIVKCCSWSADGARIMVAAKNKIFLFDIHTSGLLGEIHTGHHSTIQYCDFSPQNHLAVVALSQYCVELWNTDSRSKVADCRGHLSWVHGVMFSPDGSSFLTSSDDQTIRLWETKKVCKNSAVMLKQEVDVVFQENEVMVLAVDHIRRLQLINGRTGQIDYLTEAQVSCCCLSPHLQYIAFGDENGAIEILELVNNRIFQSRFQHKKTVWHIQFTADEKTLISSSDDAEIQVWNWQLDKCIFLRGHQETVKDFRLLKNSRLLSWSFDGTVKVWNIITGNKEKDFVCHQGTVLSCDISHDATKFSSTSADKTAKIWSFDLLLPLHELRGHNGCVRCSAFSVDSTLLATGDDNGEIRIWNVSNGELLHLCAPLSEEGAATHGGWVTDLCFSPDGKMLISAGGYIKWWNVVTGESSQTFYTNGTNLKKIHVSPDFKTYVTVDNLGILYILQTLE
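System: reconstituted apoptosome with Apaf-1, cytochrome c, caspase-9, procaspase-3, dATP; Signal: Rh110 fluorescence intensity; Schedule: 30 min compound preincubation, 50 min activation, room temperature; Reagent: cytochrome c trigger plus (Z-DEVD)2-Rh110 caspase-3 substrate.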
PAFAH1B3 inh – PAFAH1B3 enzyme inhibitors, primary screen, biochemical, fluorescence polarization, human | recombinant PAFAH1B3, FP-rhodamine probe | AID 492972, 2010 | inhibition, % at 3.39 µM | Platelet-activating factor acetylhydrolase IB subunit alpha1 (Homo sapiens), Q15102 | hit rate 0.28% among 340,000;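 active = inhibition above the screen-wide average of all tested compounds plus 3 SD, cut at about 25% in these data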
pPAFAH FP inh – pPAFAH enzyme inhibitors, primary screen, biochemical, fluorescence polarization, human; Platelet-activating factor acetylhydrolase (Homo sapiens), Q13093; hit rate 1.5% among 330,000; inhibition, % at 3.39 µM; AID 463082, 2010; recombinant pPAFAH, FP-rhodamine probe fluorescence polarization;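 active = inhibition above the mean inhibition across the screen plus 3 SD, cut at about 25% in these data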;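 note: inhibitors block binding of the rhodamine activity-based probe so polarization drops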
PREPL inh – PREPL enzyme inhibitors, primary screen, biochemical, fluorescence polarization; Prolyl endopeptidase-like (Homo sapiens), Q4J6C6; recombinant PREPL, fluorescence polarization activity-based probe; inhibition, % at 5.96 µM; hit rate 0.68% among 320,000; in the data active = inhibition above about 43%
PAFAH1B2 FP inh – PAFAH1B2 enzyme inhibitors, primary screen, biochemical, fluorescence polarization, human. hit rate 1.2% among 340,000. inhibition, % at 3.39 µM. recombinant PAFAH1B2, FP-rhodamine activity probe;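 active = inhibition above the mean of all tested compounds plus 3 SD, cut at about 24% in these data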
PAFAH2 FP inh – PAFAH2 enzyme inhibitors, primary screen, biochemical, fluorescence polarization, human. Platelet-activating factor acetylhydrolase 2, cytoplasmic (Homo sapiens), Q99487. inhibition, % at 3.39 µM. hit rate 0.99% among 340,000. recombinant PAFAH2, FP-rhodamine activity probe;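 active = inhibition above the mean over all tested compounds plus 3 SD, cut at about 30% in these data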;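 note: inhibitors block probe labeling of enzyme so polarization drops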
Apaf-1 inh conf2 – Apaf-1 inhibitors, single-dose retest, confirmation, biochemical, fluorescence, DEVD-Rh110, 20 µM | shares compounds with Apaf-1 inh | reconstituted apoptosome, caspase-3 DEVD-Rh110 fluorescence | inhibition, % at 20 µM | hit rate 25% among 1,800;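 active = mean inhibition of at least 40% at 20 µM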
Rh110 quench – Rh110 fluorescence interference by putative Apaf-1 inhibitors, confirmation, artefact control for Apaf-1 inhibitor project, biochemical, 20 µM; AID 504615, 2011; 1,800 tested, under 10 active; activation (fluorescence interference), % at 20 µM; quenched caspase reaction; shares compounds with Apaf-1 inh;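 active = signal rise of 40% or more at 20 µM, treated as a fluorescence artifact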
Fluor interf inh – fluorescence interference of Apaf-1 inhibitor hits, dose response, artefact control for Apaf-1 inhibitor project. IC50, µM. AID 588538, 2011. fluorescence interference counterscreen, Apaf-1 assay format. shares compounds with Apaf-1 inh. 460 tested, under 10 active; call rule not given here
Large screens that a line does not name were inactive (follow-up assays come after a bar, where shown). In the library only some 3.5% were active in any assay of this set; here they are far more common.

COc1cc2nc(-c3ccccc3C)oc(=O)c2cc1OC	none
CCN(CC)CCOC(=O)c1ccc(N/C=C(/C#N)c2nc(-c3cccc(OC)c3)cs2)cc1	Apaf-1 inh 55 (no result: PAFAH1B3 inh, PAFAH1B2 FP inh, PAFAH2 FP inh) | Apaf-1 inh conf2 inactive | Rh110 quench inactive
O=c1c(/C=N\NS(=O)(=O)c2ccccc2)coc2ccc(Cl)cc12	none
CN1Cc2c(N3CCOCC3)nc3sc(C(=O)c4ccc(Br)cc4)c(N)c3c2CC1(C)C	Apaf-1 inh 56, pPAFAH FP inh 30, PREPL inh 68 (no result: PAFAH1B3 inh, PAFAH1B2 FP inh, PAFAH2 FP inh) | Apaf-1 inh conf2 62 | Rh110 quench inactive | Fluor interf inh inactive
CC(Sc1nccn1C)C(=O)c1ccc(Br)cc1 (centres undefined)	none
CCC1CCCCN1C(=O)COc1ccc(N(C)S(=O)(=O)c2ccc(C)cc2)cc1 (centres undefined)	Apaf-1 inh 51 | Apaf-1 inh conf2 inactive | Rh110 quench inactive
CC(Nc1cc(=O)n(C)c(=O)n1C)c1ccccc1 (centres undefined)	none
Cc1cccc(Cn2nc(C(C)(C)C)cc2C(=O)N2CCOCC2)c1	none
Cc1ccc(S(=O)(=O)NCc2ccccc2)cc1C(=O)N1CCN(c2ccccc2)CC1	Apaf-1 inh 58 | Apaf-1 inh conf2 inactive | Rh110 quench inactive
CC(=O)N1N=C(c2ccccc2OC(=O)/C=C/c2ccccc2)CC1c1ccccc1 (centres undefined)	none (no result: PAFAH1B3 inh, PAFAH1B2 FP inh, PAFAH2 FP inh)
CC(=O)N(/N=C1\Sc2ccccc2C1=O)c1ccc(C)cc1C	Apaf-1 inh 43 | Apaf-1 inh conf2 inactive | Rh110 quench inactive
COC(=O)c1c(C)oc(C)c1S(=O)(=O)NCc1ccc(Cl)cc1Cl	none
CCN(CC)CCOC(=O)c1ccc(N/C=C(/C#N)c2nc(-c3ccc(OC)c(OC)c3)cs2)cc1	Apaf-1 inh 55 | Apaf-1 inh conf2 67 | Rh110 quench inactive | Fluor interf inh inactive
O=C(c1ccc(COc2ccccc2Cl)o1)N1N=C(C(F)F)CC1(O)C(F)F (centres undefined)	none
CC1CCCCC1NC(=O)C1CCN(S(=O)(=O)c2cccc3nonc23)CC1 (centres undefined)	none
COc1cc(NC(C)CCCN)c2ncccc2c1Oc1ccccc1 (centres undefined)	Apaf-1 inh 70 | Apaf-1 inh conf2 inactive | Rh110 quench inactive
CC(=O)OCCCNc1cc(Sc2nc3ccccc3s2)c2nonc2c1[N+](=O)[O-]	Apaf-1 inh 96 | Apaf-1 inh conf2 inactive | Rh110 quench inactive
O=C(NNc1cc(N2CCOCC2)nc(N2CCOCC2)n1)c1ccc([N+](=O)[O-])cc1	Apaf-1 inh 97 (no result: pPAFAH FP inh, PREPL inh) | Apaf-1 inh conf2 60 | Rh110 quench inactive | Fluor interf inh inactive
CC1(C)N([O-])c2cc([N+](=O)[O-])ccc2[N+]1=O	Apaf-1 inh 66, pPAFAH FP inh 31 (no result: PAFAH1B3 inh, PAFAH1B2 FP inh, PAFAH2 FP inh) | Apaf-1 inh conf2 70 | Rh110 quench inactive | Fluor interf inh inactive
Cc1cc(C)c(C#N)c(SCC(=O)Nc2nonc2N)n1	Apaf-1 inh 64 | Apaf-1 inh conf2 inactive | Rh110 quench inactive
Cc1c(O)ccc(NC(=O)/C=C/c2ccccc2)c1C	none
O=C(Nc1ccc2nc(-c3ccco3)c(-c3ccco3)nc2c1)NC1CC1	Apaf-1 inh 47, PAFAH1B3 inh 36, PAFAH2 FP inh 35 (no result: pPAFAH FP inh, PREPL inh) | Apaf-1 inh conf2 inactive | Rh110 quench inactive
CC(C)N(Cc1cc2ccccc2[nH]c1=O)C(=O)C1CCCCC1	Apaf-1 inh 57 | Apaf-1 inh conf2 65 | Rh110 quench inactive | Fluor interf inh inactive
Cc1ccc(S(=O)(=O)N2CCN(CC(=O)Nc3ccnn3C3CCCC3)CC2)cc1	none
COc1ccc(CCn2c(N)c(C(=O)NCc3ccco3)c3nc4ccccc4nc32)cc1OC	Apaf-1 inh 63 | Apaf-1 inh conf2 inactive | Rh110 quench inactive

Bioassay records from PubChem BioAssay.
